Only some compounds are listed: those with a hit (about 1.2% of all), similar ones and a draw of the others.
RAD52 anneal inh = inhibitors of human RAD52 DNA annealing; inhibition, % at 18.7 µM; hit rate 0.46% among 360,000; P43351; recombinant RAD52 DNA annealing, FRET fluorescence;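 active means every replicate showing at least 50% inhibition; inconclusive means mean inhibition at least 50% but not in every replicate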
RAD54 branch = blocks human RAD54 Holliday junction branch migration; Q92698; FAM/BHQ fluorescence; inhibition, % at 10.4 µM; hit rate 0.14% among 360,000;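 active means mean normalized replicate activity at least 40 and at least half of replicates scoring 40 or more; inconclusive means only one of the two criteria met; inactive means mean below 40 and under half of replicates reaching 40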;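 further: 0% = median of neutral control wells and 100% = median of positive control wells; inhibitors cause a drop in the FAM fluorescence signal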
Target sequence (Q92698 whole entry, looked up): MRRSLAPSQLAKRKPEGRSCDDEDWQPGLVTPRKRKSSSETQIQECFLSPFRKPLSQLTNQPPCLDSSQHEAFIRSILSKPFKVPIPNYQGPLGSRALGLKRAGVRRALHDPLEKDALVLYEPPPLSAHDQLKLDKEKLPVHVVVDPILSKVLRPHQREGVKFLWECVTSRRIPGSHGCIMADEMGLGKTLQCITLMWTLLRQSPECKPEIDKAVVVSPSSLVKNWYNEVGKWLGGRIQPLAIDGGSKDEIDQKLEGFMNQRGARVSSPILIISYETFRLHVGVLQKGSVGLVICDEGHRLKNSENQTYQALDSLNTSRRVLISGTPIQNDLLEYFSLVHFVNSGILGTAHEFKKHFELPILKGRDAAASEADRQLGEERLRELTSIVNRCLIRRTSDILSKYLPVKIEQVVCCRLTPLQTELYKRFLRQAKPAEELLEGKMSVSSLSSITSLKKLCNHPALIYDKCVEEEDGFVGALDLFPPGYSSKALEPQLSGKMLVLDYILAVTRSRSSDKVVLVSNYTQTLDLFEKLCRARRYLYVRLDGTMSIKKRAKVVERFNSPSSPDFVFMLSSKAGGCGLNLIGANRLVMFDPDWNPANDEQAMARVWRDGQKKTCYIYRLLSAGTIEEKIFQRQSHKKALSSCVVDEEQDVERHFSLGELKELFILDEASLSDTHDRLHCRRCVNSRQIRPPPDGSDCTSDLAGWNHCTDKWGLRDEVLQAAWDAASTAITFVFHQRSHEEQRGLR
Glyco luc inh = N-linked glycosylation inhibition | hit rate 0.23% among 360,000 | D54 ERlucT glycosylation luciferase reporter, 24 h; percent of 100 nM tunicamycin response | reporter increase, % at 12.5 µM | AID 588692;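 active means mean luciferase reporter signal, scaled so untreated is 0 and the glycosylation-blocking control 100, at or above a set limit in every replicate; inconclusive means mean reaches the limit but not every replicate does; inactive means mean below the limit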;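 further: luciferase carries N-glycosylation sites so blocking glycosylation raises the light; 0% = median of neutral control wells and 100% = median of 100 nM tunicamycin wells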
MLL AF4-AF9 inh = blocks AF4 peptide binding to human AF9. AlphaScreen, biotin-AF4 peptide binding to FLAG-AF9. P42568. hit rate 0.47% among 350,000. inhibition, % at 10 µM;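 active means every replicate reaching a set inhibition limit, whatever the replicate mean, cut at about 25% in these data; inconclusive means mean inhibition reaches that limit but some replicates miss it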;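 further: 0% = plate neutral control median and 100% = total signal loss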
FN deposition inh = fibronectin deposition inhibition; AH1F fibroblasts, Alexa488-fibronectin deposition fluorescence, overnight; inhibition, % at 12.6 µM; hit rate 0.086% among 350,000; AID 743247;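 active means mean inhibition across replicates of 30% or more, regardless of how many single replicates reach that level; inconclusive means mean under 30% yet at least half of replicates reach 30%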;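 further: positive control wells lacked labelled fibronectin entirely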
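Material: AH1F fibroblast monolayer depositing Alexa488-labelled fibronectin into matrix | Input: 10000 AH1F cells/well | Medium: DMEM plus 2% serum, read in PBS | Reagent: Alexa488-fibronectin, 24 nM final in well | Compound dosing: One dose per compound, pinned | Schedule: 1 h adhesion, overnight exposure | Measured by: Fluorescence at 485 nm excitation, 525 nm emission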
NSD2 HMT inh = NSD2 (human) methyltransferase inhibition | O96028 | NSD2 peptide methylation, AlphaScreen, 120 min | hit rate 0.54% among 310,000 | AID 743445 | inhibition, % at 12.5 µM; in the data active means inhibition above about 50%
DNA binding = counter-screen for Rad54 inhibitors: DNA binding compounds | shares compounds with RAD54 branch | Acridine orange-DNA displacement, fluorescence polarization, 20 min | AC50, µM (doses to about 35 µM), for the others: at the top dose activity change, negative = DNA binding | hit rate 8% among 460;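 active means signal drop giving an AC50 within twice the top valid tested concentration of each sample, actives reach about 35 µM in these data; inactive means activity opposite to expected, plus the rest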;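 further: polarization loss reports compound binding to salmon sperm DNA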
Alpha interfer = counter-screen: AlphaScreen signal interference | shares compounds with MLL AF4-AF9 inh | signal luminescence | AC50, µM (highest dose often 12 µM), for the others: at the highest dose activity change, negative = inhibition | hit rate 45% among 530 | AID 720494; cut-off not given, nearly all actives have AC50 up to about 14 µM
DNA binder FP = binds DNA, flagging false RAD52 inhibitor hits; shares compounds with RAD52 anneal inh; Salmon sperm DNA/acridine orange FP displacement, DNA binding; AC50, µM; hit rate 8% among 1,000;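 active means fitted half-maximal concentration for signal loss at or below twice the highest dose tested, in every separate run, actives reach about 64 µM in these data; inconclusive means runs disagree, or flat partial signal loss, or poor fit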
Alpha artifact = AlphaScreen assay artifact in NSD2 counter-screen; AC35, µM (series often up to 10 µM), for inactives: at the highest dose activity change, negative = signal loss; shares compounds with NSD2 HMT inh; AlphaScreen artifact counterscreen, preloaded methylated H4 peptide; hit rate 9.4% among 1,500; call rule not given here
The depositor's hits bear a star; i = inactive; ? = inconclusive; nt = not tested or not shown; ! = not confirmed by another sample.

SMILES	RAD52 anneal inh	RAD54 branch	Glyco luc inh	MLL AF4-AF9 inh	FN deposition inh	NSD2 HMT inh	DNA binder FP	others
OC12ONC(c3ccccn3)C1N1CCC2CC1 (stereo unspecified)	80*	19	5	0	-8	-2	i
COc1ccc(OCC(=O)N2CCN(C(C)C)CC2)cc1	nt	6	-2	nt	nt	1	nt
Nc1ccc(CC2=NCCN2)cc1	84*	nt	1	7	nt	1	63µM*
Cc1[nH]c2ccccc2c1C1=CCNCC1	65*	2	0	38*	nt	nt	i
NC(N)=N/N=C/c1cn(-c2ccccc2)nc1-c1cccs1	88*	nt	-6	31*	35*	15	i	Alpha interfer=-24%
COc1ccc2c(c1)[nH]c1c(C)nccc12	29	71*	-14	-2	6	nt	nt	DNA binding=-15%
Oc1ccc(-[n+]2c(-c3ccccc3)cc(-c3ccccc3)cc2-c2ccccc2)cc1	60*	12	7	?	7	nt	i
CN1C2CCC1CC(OC(=O)CCN1CCCC1)C2 (stereo unspecified)	nt	15	1	-4	-5	1	nt
O=C(Cc1ccccn1)N1CCCCN2[C@@H](CO)[C@H](c3ccc(Br)cc3)[C@@H]2C1	-2	8	nt	1	nt	nt	nt
O=C(NC[C@H]1CC[C@H]2[C@H](CN2Cc2cccnc2)O1)C1CC1	-2	nt	nt	10	nt	nt	nt
COC(=O)[C@@H]1[C@@H](CO)[C@@H]2Cn3c(ccc(-c4ccccc4OC)c3=O)[C@H]1N2Cc1ccccc1	nt	-14	nt	nt	nt	nt	nt
CN(C)c1ccc(/C=C/C=C/c2sc3ccccc3[n+]2C)cc1	63*	14	21	61*	-13	57*	?	Alpha interfer=3.7µM*;Alpha artifact=10µM*
CC[n+]1c(/C=C/N(C)c2ccccc2)sc2ccc(Cl)cc21	nt	15	-1	nt	-12	28	nt
CN1CC[C@@H]2CN[C@H](c3ccccc3Br)C[C@@H]21	71*	nt	nt	nt	0	nt	i
COC(=O)[C@@H]1[C@@H](CO)[C@@H]2Cn3c(ccc(C4=CCCC4)c3=O)[C@H]1N2C(=O)CC1CC1	-14	-3	nt	0	nt	nt	nt
CN1OC[C@@H]2CN[C@H](c3ccccc3Br)C[C@@H]21	-30	8	1	-1	1	nt	nt
O=C(Cc1cccnc1)N1CCCCN2[C@H](C1)[C@H](c1ccc(C#CC3CCCC3)cc1)[C@@H]2CO	-7	12	nt	2	nt	nt	nt
CC(C)N1CCN(c2ccc(O)cc2)CC1	83*	19	-3	-7	4	1	i
COc1ccc(C#Cc2ccc([C@@H]3[C@H]4CN(C(=O)Cc5ccncc5)CCCCN4[C@H]3CO)cc2)cc1	-74	-16	nt	-5	nt	nt	nt
C[C@H]1CN([C@@H](C)CO)C(=O)CCCn2nncc2CO[C@@H]1CN(C)C(=O)Oc1ccc2ccccc2c1	11	10	nt	-1	-4	nt	nt
FC(F)(F)CN1C[C@@H]2N[C@H](C1)C2c1ccc(Br)cc1 (stereo partly specified)	nt	nt	nt	nt	14	nt	nt
CC1(C)CC(Nc2ccc(Nc3ccccc3)cc2)CC(C)(C)N1	100*	nt	-3	76*	20	37	i	Alpha interfer=13µM*
CN(C)c1ccc(Cc2ccc(N(C)C)cc2)cc1	-9	-2	-3	46*	-3	18	nt	Alpha interfer=9.3µM*
CN(C)c1ccc(/C=C/c2cc[n+](C)c3ccccc23)cc1	64*!	nt	39*!	41*	0	62*	8.3µM*	Alpha interfer=2.9µM*
CC[n+]1c(/C=C/C=C/c2ccc(N(C)C)cc2)sc2ccccc21	20	25	28*	86*	2	81*	nt	Alpha interfer=1µM*;Alpha artifact=3.7µM*
SMILES	RAD52 anneal inh	RAD54 branch	Glyco luc inh	MLL AF4-AF9 inh	FN deposition inh	NSD2 HMT inh	DNA binder FP	others
O=C(CCN1CC1)OCCOC(=O)CCN1CC1	-358	-19	1	?	nt	-1	nt	Alpha interfer=-15%
Cc1cc(N2CCNC[C@@H]2C)ccc1N1CC[C@@H](O)C1	96*	nt	nt	nt	4	nt	i
COc1cc2c(c(OC)c1OC)-c1ccc(O)c(=O)cc1[C@@H](N)CC2	46	7	-3	48*	nt	nt	nt	Alpha interfer=7.6µM*
COc1ccc(C#Cc2ccc([C@@H]3[C@@H](CO)N4CCCCN(C(=O)Cc5ccncc5)C[C@@H]34)cc2)cc1	-63	-7	nt	-6	nt	nt	nt
CCN(CC)c1ccccc1	-2	-6	0	nt	nt	nt	nt
Cc1cc(N2CCN(C)CC2)nc2ccccc12	4	6	3	2	1	4	nt
CCN1CCN(c2ccc(N)c(C)c2)CC1	92*	77*	0	37*	nt	27	i	DNA binding=4%
O=C([O-])c1ccc(-[n+]2c(-c3ccccc3)cc(-c3ccccc3)cc2-c2ccccc2)cc1	57*	14	4	18	2	nt	i
COc1cc2c(cc1OC)-c1c(OC)c(OC)cc3c1C(C2)N(C)CC3 (stereo unspecified)	71*	62*	-1	14	nt	nt	i
CC12CNCC(C)(CNC1)C2O (stereo unspecified)	57*	26	1	10	nt	-3	i
Fc1ccc(CN2CC3NC(C2)C3c2ccc(Br)cc2)cc1 (stereo unspecified)	nt	nt	nt	nt	-11	nt	nt
Cc1sc2ccccc2c1CC1=NCCN1	12	8	3	?	-3	nt	nt
C1=C(c2ccccc2)CCNC1	-4	0	1	-4	-1	1	nt
CCOc1ccc(C(C)=O)cc1Cn1ccsc1=N	64*	12	0	6	4	3	i
C[C@@H]1CN([C@H](C)CO)C(=O)c2c(c3ccccc3n2C)-c2ccccc2CO[C@@H]1CN(C)C(=O)Oc1ccccc1	13	nt	nt	1	2	nt	nt
CCN(CC)c1ccc(C(=C2C=CC(=[N+](CC)CC)C=C2)c2ccccc2)cc1	36	nt	-23	76*	38*	27	nt	Alpha interfer=1.1µM*
Cc1ccc(OC(=O)N(C)C[C@@H]2OCc3ccccc3-c3c(n(C)c4ccccc34)C(=O)N([C@@H](C)CO)C[C@@H]2C)cc1	12	nt	nt	6	2	nt	nt
CN1CCC(N(C)c2nc(-c3ccccc3)nc3ccccc23)CC1	48	67*	4	1	nt	nt	nt	DNA binding=-16%
CCCNC(=O)[C@H]1[C@H](CO)[C@H]2Cn3c(cccc3=O)[C@@H]1N2CCC	nt	-1	nt	-1	nt	nt	nt
